# From ChEMBL document CHEMBL1125037, “Synthesis and antihypertensive activity of 4-(1,2-dihydro-2-oxo-1-pyridyl)-2H-1-benzopyrans and related compounds, new potassium channel activators” (1990)
# Test system: Rattus norvegicus
# Assay: Dose required to reduce mean blood pressure after 2 hr following (po) administration conscious spontaneously hypertensive rat
# Format: functional
row,SMILES,ED30 [mg/kg]
1,CC1(C)Oc2ccc(C#N)cc2C(n2ncccc2=O)[C@@H]1O (some centres undefined),0.045
2,CC(=O)O[C@H]1[C@H](n2ccccc2=O)c2cc(C#N)ccc2OC1(C)C,0.112
3,CC1(C)C=C(n2ccccc2=O)c2cc(C#N)ccc2O1 [BIMAKALIM],0.036
4,CC1(C)Oc2ccc(C#N)cc2[C@H](N2CCCC2=O)[C@H]1O [(-)-CROMAKALIM],0.131
5,CC1(C)C=C(n2ccccc2=O)c2cc([N+](=O)[O-])ccc2O1,0.0007
6,CC1(C)Oc2ccc(C#N)cc2[C@@H](n2ccccc2=O)[C@@H]1OC=O,0.067
7,COC(=O)c1ccc2c(c1)C(n1ccccc1=O)=CC(C)(C)O2,0.573
8,CC1(C)Oc2ccc(C#N)cc2C(n2ccncc2=O)[C@@H]1O (some centres undefined),0.291
9,CC1(C)C=C(n2ccncc2=O)c2cc(C#N)ccc2O1,0.038
10,CC(=O)c1ccc2c(c1)C(n1ccccc1=O)=CC(C)(C)O2,0.074
11,CC1(C)C=C(n2cc(N)ccc2=O)c2cc(C#N)ccc2O1,0.341
12,CC1(C)C=C(n2ccccc2=O)c2cc(Br)ccc2O1,0.069
13,CC1(C)Oc2ccc(C#N)cc2C(N2N=CCCC2=O)[C@@H]1O (some centres undefined),0.056
14,CCOc1ccn(C2=CC(C)(C)Oc3ccc(C#N)cc32)c(=O)c1,0.137

# Test system: Rattus norvegicus
# Assay: Dose required to reduce mean blood pressure after 20 hr following (po) administration conscious spontaneously hypertensive rat
# Format: functional
row,SMILES,ED30 [mg/kg]
1,CC1(C)Oc2ccc(C#N)cc2C(n2ncccc2=O)[C@@H]1O (some centres undefined),0.082
2,CC(=O)O[C@H]1[C@H](n2ccccc2=O)c2cc(C#N)ccc2OC1(C)C,0.405
3,CC1(C)C=C(n2ccccc2=O)c2cc(C#N)ccc2O1 [BIMAKALIM],0.186
4,CC1(C)Oc2ccc(C#N)cc2[C@H](N2CCCC2=O)[C@H]1O [(-)-CROMAKALIM],0.603
5,CC1(C)C=C(n2ccccc2=O)c2cc([N+](=O)[O-])ccc2O1,0.102
6,CC1(C)Oc2ccc(C#N)cc2[C@@H](n2ccccc2=O)[C@@H]1OC=O,0.416
7,COC(=O)c1ccc2c(c1)C(n1ccccc1=O)=CC(C)(C)O2,2.06
8,CC1(C)Oc2ccc(C#N)cc2C(n2ccncc2=O)[C@@H]1O (some centres undefined),1.29
9,CC1(C)C=C(n2ccncc2=O)c2cc(C#N)ccc2O1,0.357
10,CC(=O)c1ccc2c(c1)C(n1ccccc1=O)=CC(C)(C)O2,0.546
11,CC1(C)C=C(n2cc(N)ccc2=O)c2cc(C#N)ccc2O1,1.61
12,CC1(C)C=C(n2ccccc2=O)c2cc(Br)ccc2O1,1.27
13,CC1(C)Oc2ccc(C#N)cc2C(N2N=CCCC2=O)[C@@H]1O (some centres undefined),0.148
14,CCOc1ccn(C2=CC(C)(C)Oc3ccc(C#N)cc32)c(=O)c1,> 1

# Test system: Rattus norvegicus
# Assay: Dose required to reduce blood pressure by 30 mmHg after (po) administration in conscious spontaneously hypertensive rat
# Format: functional
# How it was run: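 Conscious male Okamoto-strain SHR (280-330 g, >180 mmHg) were given two to four oral doses beyond the 1 mg/kg screen. Mean arterial pressure was recorded directly via an aortic catheter in unrestrained rats. The ED30, the dose in µg/kg lowering pressure by 30 mmHg, came from linear regression of effect vs log dose.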
row,SMILES,ED30 [mg/kg]
1,CC1(C)Oc2ccc(C#N)cc2C(n2ncccc2=O)[C@@H]1O (some centres undefined),0.036
2,CC(=O)O[C@H]1[C@H](n2ccccc2=O)c2cc(C#N)ccc2OC1(C)C,0.106
3,CC1(C)C=C(n2ccccc2=O)c2cc(C#N)ccc2O1 [BIMAKALIM],0.01
4,CC1(C)Oc2ccc(C#N)cc2[C@@H](n2ccccc2=O)[C@@H]1O [EMAKALIM],0.05
5,CC1(C)Oc2ccc(C#N)cc2[C@H](N2CCCC2=O)[C@H]1O [(-)-CROMAKALIM],0.11
6,CC1(C)C=C(n2ccccc2=O)c2cc([N+](=O)[O-])ccc2O1,0.00083
7,CC1(C)Oc2ccc([N+](=O)[O-])cc2[C@@H](n2ccccc2=O)[C@@H]1OC=O,0.074
8,CC1(C)Oc2ccc(C#N)cc2[C@@H](n2ccccc2=O)[C@@H]1OC=O,0.03
9,COC(=N)c1ccc2c(c1)C(N1CCCC1=O)[C@H](O)C(C)(C)O2 (some centres undefined),0.083
10,COC(=O)c1ccc2c(c1)C(n1ccccc1=O)=CC(C)(C)O2,0.202
11,CC1(C)Oc2ccc(C#N)cc2C(n2ccncc2=O)[C@@H]1O (some centres undefined),0.01
12,CC1(C)Oc2ccc([N+](=O)[O-])cc2[C@@H](n2ccccc2=O)[C@@H]1O,0.024
13,CC1(C)C=C(n2ccncc2=O)c2cc(C#N)ccc2O1,0.022
14,CC(=O)c1ccc2c(c1)C(n1ccccc1=O)=CC(C)(C)O2,0.025
15,COc1ccn([C@@H]2c3cc(C#N)ccc3OC(C)(C)[C@H]2O)c(=O)c1,0.197
16,CC1(C)C=C(n2cc(N)ccc2=O)c2cc(C#N)ccc2O1,0.206
17,CC1(C)Oc2ccc([N+](=O)[O-])cc2[C@]2(n3ccccc3=O)O[C@H]12,0.06
18,CC1(C)CC(n2ccccc2=O)c2cc(C#N)ccc2O1 (centres undefined),0.15
19,CC1(C)C=C(n2ccccc2=O)c2cc(Br)ccc2O1,0.11
20,CC1(C)Oc2ccc(C#N)cc2C(N2N=CCCC2=O)[C@@H]1O (some centres undefined),0.211
21,COc1ccn(C2=CC(C)(C)Oc3ccc(C#N)cc32)c(=O)c1,0.066
22,CCOc1ccn(C2=CC(C)(C)Oc3ccc(C#N)cc32)c(=O)c1,0.017
23,CC1(C)Oc2ccc(C#N)cc2[C@]2(n3ccccc3=O)O[C@H]12,0.202

# Test system: Rattus norvegicus
# Assay: Dose required to reduce mean blood pressure was determined after 20h following(po) administration in conscious spontaneously hypertensive rat
# Format: functional
row,SMILES,ED30 [mg/kg]
1,CC1(C)Oc2ccc(C#N)cc2[C@@H](n2ccccc2=O)[C@@H]1O [EMAKALIM],0.138
2,CC1(C)Oc2ccc([N+](=O)[O-])cc2[C@@H](n2ccccc2=O)[C@@H]1O,0.884

# Test system: Rattus norvegicus
# Assay: Antihypertensive effect after 1 mg/kg (po) administration in conscious spontaneously hypertensive rat (over a time period of 0-210 minutes).
# Format: functional
# How it was run: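 Male Okamoto-strain SHR (280-330 g, blood pressure >180 mmHg), conscious and unrestrained, given 1 mg/kg orally as a screening dose. Mean arterial pressure was recorded directly and continuously via an aortic catheter from 1 h before to 3.5 h after dosing. The effect is the mean of the maximum individual changes over 3.5 h; N ≥ 3.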
row,SMILES,Max fall in blood pressure [mmHg]
1,CC1(C)Oc2ccc(C#N)cc2C(n2ncccc2=O)[C@@H]1O (some centres undefined),77
2,CC(=O)O[C@H]1[C@H](n2ccccc2=O)c2cc(C#N)ccc2OC1(C)C,89
3,CC1(C)C=C(n2ccccc2=O)c2cc(C#N)ccc2O1 [BIMAKALIM],142
4,CC1(C)Oc2ccc(C#N)cc2[C@@H](n2ccccc2=O)[C@@H]1O [EMAKALIM],108
5,CC1(C)Oc2ccc(C#N)cc2[C@H](N2CCCC2=O)[C@H]1O [(-)-CROMAKALIM],78
6,CC1(C)C=C(n2ccccc2=O)c2cc([N+](=O)[O-])ccc2O1,140
7,CC1(C)Oc2ccc([N+](=O)[O-])cc2[C@@H](n2ccccc2=O)[C@@H]1OC=O,129
8,CC1(C)Oc2ccc(C#N)cc2[C@@H](n2ccccc2=O)[C@@H]1OC=O,101
9,COC(=N)c1ccc2c(c1)C(N1CCCC1=O)[C@H](O)C(C)(C)O2 (some centres undefined),76
10,COC(=O)c1ccc2c(c1)C(n1ccccc1=O)=CC(C)(C)O2,98
11,CC1(C)Oc2ccc(C#N)cc2C(n2ccncc2=O)[C@@H]1O (some centres undefined),75
12,CC1(C)Oc2ccc([N+](=O)[O-])cc2[C@@H](n2ccccc2=O)[C@@H]1O,113
13,CC1(C)C=C(n2ccncc2=O)c2cc(C#N)ccc2O1,105
14,CC(=O)c1ccc2c(c1)C(n1ccccc1=O)=CC(C)(C)O2,130
15,COc1ccn([C@@H]2c3cc(C#N)ccc3OC(C)(C)[C@H]2O)c(=O)c1,73
16,CC1(C)C=C(n2cc(N)ccc2=O)c2cc(C#N)ccc2O1,94
17,CC1(C)Oc2ccc([N+](=O)[O-])cc2[C@]2(n3ccccc3=O)O[C@H]12,118
18,CC1(C)CC(n2ccccc2=O)c2cc(C#N)ccc2O1 (centres undefined),92
19,CC1(C)C=C(n2ccccc2=O)c2cc(Br)ccc2O1,131
20,CC1(C)Oc2ccc(C#N)cc2C(N2N=CCCC2=O)[C@@H]1O (some centres undefined),63
21,COc1ccn(C2=CC(C)(C)Oc3ccc(C#N)cc32)c(=O)c1,113
22,CCOc1ccn(C2=CC(C)(C)Oc3ccc(C#N)cc32)c(=O)c1,136
23,CC1(C)Oc2ccc(C#N)cc2[C@]2(n3ccccc3=O)O[C@H]12,69

# Test system: Rattus norvegicus
# Assay: Dose required to reduce mean blood pressure was determined after 2 hr following(po) administration in conscious spontaneously hypertensive rat
# Format: functional
row,SMILES,ED30 [mg/kg]
1,CC1(C)Oc2ccc(C#N)cc2[C@@H](n2ccccc2=O)[C@@H]1O [EMAKALIM],0.045
2,CC1(C)Oc2ccc([N+](=O)[O-])cc2[C@@H](n2ccccc2=O)[C@@H]1O,0.035

# Test system: not listed separately
# Assay: Ratio of ED30(20h) to ED30(2h) was determined
# Format: functional
row,SMILES,Ratio
1,CC1(C)Oc2ccc(C#N)cc2C(n2ncccc2=O)[C@@H]1O (some centres undefined),1.8
2,CC(=O)O[C@H]1[C@H](n2ccccc2=O)c2cc(C#N)ccc2OC1(C)C,3.6
3,CC1(C)C=C(n2ccccc2=O)c2cc(C#N)ccc2O1 [BIMAKALIM],5.2
4,CC1(C)Oc2ccc(C#N)cc2[C@@H](n2ccccc2=O)[C@@H]1O [EMAKALIM],3.1
5,CC1(C)Oc2ccc(C#N)cc2[C@H](N2CCCC2=O)[C@H]1O [(-)-CROMAKALIM],4.6
6,CC1(C)C=C(n2ccccc2=O)c2cc([N+](=O)[O-])ccc2O1,146
7,CC1(C)Oc2ccc(C#N)cc2[C@@H](n2ccccc2=O)[C@@H]1OC=O,6.2
8,COC(=O)c1ccc2c(c1)C(n1ccccc1=O)=CC(C)(C)O2,3.6
9,CC1(C)Oc2ccc(C#N)cc2C(n2ccncc2=O)[C@@H]1O (some centres undefined),4.4
10,CC1(C)Oc2ccc([N+](=O)[O-])cc2[C@@H](n2ccccc2=O)[C@@H]1O,25.2
11,CC1(C)C=C(n2ccncc2=O)c2cc(C#N)ccc2O1,9.4
12,CC(=O)c1ccc2c(c1)C(n1ccccc1=O)=CC(C)(C)O2,7.4
13,CC1(C)C=C(n2cc(N)ccc2=O)c2cc(C#N)ccc2O1,4.7
14,CC1(C)C=C(n2ccccc2=O)c2cc(Br)ccc2O1,18.4
15,CC1(C)Oc2ccc(C#N)cc2C(N2N=CCCC2=O)[C@@H]1O (some centres undefined),2.6
16,CCOc1ccn(C2=CC(C)(C)Oc3ccc(C#N)cc32)c(=O)c1,> 7.3
